Active and inactive are the calls of the source. The calls are words filed in the database; no cut-off is given here.
Assays:
[1] = target: Cyclin-dependent kinase 1/cyclin B1 (Homo sapiens, UniProt P06493); assay: Inhibition of CDK1/Cyclin B; format: protein-complex assay
[2] = target: Cyclin-dependent kinase 2 (Homo sapiens, UniProt P24941); assay: Inhibition of CDK2/Cyclin A
[3] = Inhibition of CDK4/Cyclin D
[4] = test system: MCF7; assay: Antitumor activity against human MCF7 cells assessed as cell growth at 10 uM after 48 hrs by sulforhodamine B assay; format: functional; details: MCF7, 48 h, read-out: Activity
Outline: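 NCI primary screen, single concentration 10^-5 M against MCF7, NCI-H460 and SF-268. Cells in RPMI 1640 with 5% FBS and 2 mM L-glutamine, seeded at 5000–40,000 cells/well by cell type, preincubated 24 h at 37 °C. Compound added at time zero, then 48 h incubation (5% CO2, 100% humidity). Growth read by sulforhodamine B optical density, reported as growth percentage.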

[5] = test system: CCRF-CEM; assay: Cytotoxicity against human CCRF-CEM cells after 48 hrs by sulforhodamine B assay; format: functional
Outline: (§1)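 NCI human tumor panel. Cells in RPMI 1640 with 5% FBS and 2 mM L-glutamine, 5000–40,000 cells/well by growth characteristics, 24 h preincubation at 37 °C. Compound added at time zero at five 10-fold dilutions, top concentration agent-dependent. Incubated 48 h (5% CO2, 100% humidity), then sulforhodamine B stain and plate-reader OD. GI50 and TGI are the concentrations giving 50% and total growth inhibition, in µM.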

[6] = test system: SR; assay: Cytotoxicity against human SR cells after 48 hrs by sulforhodamine B assay; format: functional; outline: as §1
[7] = test system: HOP-62; assay: Cytotoxicity against human HOP62 cells after 48 hrs by sulforhodamine B assay; format: functional; details: for GI50: HOP-62, 48 h; outline: as §1
[8] = test system: HOP-92; assay: Cytotoxicity against human HOP92 cells after 48 hrs by sulforhodamine B assay; format: functional; details: for GI50: HOP-92, 48 h; outline: as §1
[9] = test system: NCI-H226; assay: Cytotoxicity against human NCI-H226 cells after 48 hrs by sulforhodamine B assay; format: functional; details: NCI-H226, 48 h; outline: as §1
[10] = test system: NCI-H322M; assay: Cytotoxicity against human NCI-H322M cells after 48 hrs by sulforhodamine B assay; format: functional; outline: as §1
[11] = test system: HCC 2998; assay: Cytotoxicity against human HCC2998 cells after 48 hrs by sulforhodamine B assay; format: functional; outline: as §1
[12] = test system: HCT-116; assay: Cytotoxicity against human HCT116 cells after 48 hrs by sulforhodamine B assay; format: functional; details: for GI50: HCT-116, 48 h; outline: as §1
[13] = test system: HCT-15; assay: Cytotoxicity against human HCT15 cells after 48 hrs by sulforhodamine B assay; format: functional; outline: as §1
[14] = test system: KM12; assay: Cytotoxicity against human KM12 cells after 48 hrs by sulforhodamine B assay; format: functional; details: for GI50: KM12, 48 h; outline: as §1
[15] = test system: SF-268; assay: Cytotoxicity against human SF268 cells after 48 hrs by sulforhodamine B assay; format: functional; outline: as §1
[16] = test system: SF-539; assay: Cytotoxicity against human SF539 cells after 48 hrs by sulforhodamine B assay; format: functional; outline: as §1
[17] = test system: SNB-75; assay: Cytotoxicity against human SNB75 cells after 48 hrs by sulforhodamine B assay; format: functional; outline: as §1
[18] = test system: LOX IMVI; assay: Cytotoxicity against human LOXIMVI cells after 48 hrs by sulforhodamine B assay; format: functional; outline: as §1
[19] = test system: UACC-62; assay: Cytotoxicity against human UACC62 cells after 48 hrs by sulforhodamine B assay; format: functional; outline: as §1
[20] = test system: OVCAR-3; assay: Cytotoxicity against human OVCAR-3 cells after 48 hrs by sulforhodamine B assay; format: functional; outline: as §1
[21] = test system: OVCAR-4; assay: Cytotoxicity against human OVCAR4 cells after 48 hrs by sulforhodamine B assay; format: functional; outline: as §1
[22] = test system: A498; assay: Cytotoxicity against human A498 cells after 48 hrs by sulforhodamine B assay; format: functional; outline: as §1
[23] = test system: ACHN; assay: Cytotoxicity against human ACHN cells after 48 hrs by sulforhodamine B assay; format: functional; outline: as §1
[24] = test system: CAKI-1; assay: Cytotoxicity against human Caki1 cells after 48 hrs by sulforhodamine B assay; format: functional; details: CAKI-1, 48 h; outline: as §1
[25] = test system: TK-10; assay: Cytotoxicity against human TK10 cells after 48 hrs by sulforhodamine B assay; format: functional; details: for GI50: TK-10, 48 h; outline: as §1
[26] = test system: MCF7; assay: Cytotoxicity against human MCF7 cells after 48 hrs by sulforhodamine B assay; format: functional; details: for GI50: MCF7, 48 h; outline: as §1
[27] = test system: Hs-578T; assay: (§2) Cytotoxicity against human Hs 578T cells after 48 hrs by sulforhodamine B assay; format: functional; outline: as §1
[28] = test system: BT-549; assay: Cytotoxicity against human BT549 cells after 48 hrs by sulforhodamine B assay; format: functional; outline: as §1
[29] = Cytotoxicity against human […] cells after 48 hrs by sulforhodamine B assay; format: functional; outline: as §1
[30] = as §2; format: functional; outline: as §1
[31] = test system: HCT-116; assay: Antitumor activity against human HCT116 cells xenografted in nude mouse; format: functional, cell-based

Sequence of Cyclin-dependent kinase 1/cyclin B1 (P06493 whole entry): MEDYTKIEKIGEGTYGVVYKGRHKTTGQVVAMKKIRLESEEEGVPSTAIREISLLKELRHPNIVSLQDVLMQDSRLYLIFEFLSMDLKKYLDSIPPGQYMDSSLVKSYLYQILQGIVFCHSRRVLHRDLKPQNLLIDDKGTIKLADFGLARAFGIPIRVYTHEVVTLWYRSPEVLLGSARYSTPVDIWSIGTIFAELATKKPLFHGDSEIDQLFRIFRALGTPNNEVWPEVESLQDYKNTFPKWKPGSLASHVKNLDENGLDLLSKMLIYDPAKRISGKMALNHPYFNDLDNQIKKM
Sequence of Cyclin-dependent kinase 1/cyclin B1 (P14635 whole entry, further chain): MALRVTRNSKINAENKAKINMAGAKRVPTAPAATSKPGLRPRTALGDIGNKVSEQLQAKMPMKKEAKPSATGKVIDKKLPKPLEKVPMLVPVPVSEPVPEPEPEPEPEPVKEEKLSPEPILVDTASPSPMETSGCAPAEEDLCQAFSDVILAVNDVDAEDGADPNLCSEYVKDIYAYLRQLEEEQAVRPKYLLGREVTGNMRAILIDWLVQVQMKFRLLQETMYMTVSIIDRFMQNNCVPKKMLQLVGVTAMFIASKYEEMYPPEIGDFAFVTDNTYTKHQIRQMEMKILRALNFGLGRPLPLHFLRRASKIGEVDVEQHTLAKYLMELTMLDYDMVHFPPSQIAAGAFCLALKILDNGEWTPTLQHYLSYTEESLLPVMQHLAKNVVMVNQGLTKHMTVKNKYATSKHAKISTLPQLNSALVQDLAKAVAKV

Structure (SMILES) | IC50 [1] | IC50 [2] | IC50 [3] | growth at 10 µM [4] | GI50 [9] | pGI50 [11] | GI50 [12] | GI50 [14] | pGI50 [15] | pGI50 [16] | pGI50 [17] | pGI50 [18] | pGI50 [19] | pGI50 [20] | pGI50 [21] | pGI50 [22] | pGI50 [23] | GI50 [24] | pGI50 [27] | GI50 [5] | other results
Cc1nnc2sc(Cc3sc(N)nc3O)nn12 | 12 µM | 250 nM | 12 µM | 130% | 77.6 µM | inactive | 83.2 µM | 97.7 µM | inactive | inactive | inactive | inactive | inactive | inactive | inactive | inactive | inactive | 63.1 µM | inactive | – | pGI50 [5]: inactive; pGI50 [6]: inactive; pGI50 [7]: inactive; pGI50 [8]: inactive; GI50 [10]: 87.1 µM; pGI50 [13]: inactive; pGI50 [25]: inactive; pGI50 [26]: inactive; pGI50 [28]: inactive
Nc1ccc(-c2nn3c(COc4ccc(Cl)cc4)nnc3s2)cc1 | 6.5 µM | 330 nM | 2.1 µM | 128% | 7.24 µM | inactive | 34.7 µM | > 100 µM | – | – | – | inactive | inactive | inactive | inactive | inactive | – | 49 µM | – | 10 µM | GI50 [29]: 77.6 µM; GI50 [6]: 91.2 µM; GI50 [7]: 20.4 µM; GI50 [8]: 97.7 µM; pGI50 [10]: inactive; GI50 ([15]; SF-268, 48 h): 46.8 µM; GI50 ([16]; SF-539, 48 h): 34.7 µM; GI50 [23]: 53.7 µM; GI50 [25]: 85.1 µM; GI50 [26]: 40.7 µM; GI50 [30]: 87.1 µM; Activity [31]: inactive
Clc1ccc(OCc2nnc3sc(SSc4nn5c(COc6ccc(Cl)cc6)nnc5s4)nn23)cc1 | 11 µM | 820 nM | 8 µM | 147% | 87.1 µM | – | – | – | inactive | inactive | inactive | – | – | – | – | – | inactive | 77.6 µM | inactive | 75.9 µM | GI50 [29]: 44.7 µM; GI50 [6]: 14.1 µM; GI50 [7]: 66.1 µM; GI50 [8]: 18.2 µM; GI50 ([11]; HCC 2998, 48 h): 16.2 µM; pGI50 [12]: inactive; GI50 ([13]; HCT-15, 48 h): 87.1 µM; pGI50 [14]: inactive; GI50 ([19]; UACC-62, 48 h): 44.7 µM; GI50 ([20]; OVCAR-3, 48 h): 35.5 µM; GI50 ([21]; OVCAR-4, 48 h): 46.8 µM; GI50 ([22]; A498, 48 h): 28.8 µM; GI50 [25]: 72.4 µM; GI50 [26]: 44.7 µM; GI50 ([28]; BT-549, 48 h): 47.9 µM; Activity [31]: inactive

Source: ChEMBL document CHEMBL1152892, “Synthesis and biological evaluation of 3,6-disubstituted [1,2,4]triazolo[3,4-b][1,3,4]thiadiazole derivatives as a novel class of potential anti-tumor agents” (Eur J Med Chem, 2009)
